Laboratory results from ChEMBL document CHEMBL1152452, “Modifications incorporated in CpG motifs of oligodeoxynucleotides lead to antagonist activity of toll-like receptors 7 and 9” (2009).
The source made the active and inactive calls.

Columns and labels:
[1] = molecular target: T1, Toll-like receptor 9 (Mus musculus) (UniProt Q9EQU3); test: Activation of mouse TLR9 expressed in HEK293 cells assessed as NF-kappaB level at 0.1 ug/mL after 18 hrs by reporter gene assay; format: cell-based
T1 sequence (whole entry): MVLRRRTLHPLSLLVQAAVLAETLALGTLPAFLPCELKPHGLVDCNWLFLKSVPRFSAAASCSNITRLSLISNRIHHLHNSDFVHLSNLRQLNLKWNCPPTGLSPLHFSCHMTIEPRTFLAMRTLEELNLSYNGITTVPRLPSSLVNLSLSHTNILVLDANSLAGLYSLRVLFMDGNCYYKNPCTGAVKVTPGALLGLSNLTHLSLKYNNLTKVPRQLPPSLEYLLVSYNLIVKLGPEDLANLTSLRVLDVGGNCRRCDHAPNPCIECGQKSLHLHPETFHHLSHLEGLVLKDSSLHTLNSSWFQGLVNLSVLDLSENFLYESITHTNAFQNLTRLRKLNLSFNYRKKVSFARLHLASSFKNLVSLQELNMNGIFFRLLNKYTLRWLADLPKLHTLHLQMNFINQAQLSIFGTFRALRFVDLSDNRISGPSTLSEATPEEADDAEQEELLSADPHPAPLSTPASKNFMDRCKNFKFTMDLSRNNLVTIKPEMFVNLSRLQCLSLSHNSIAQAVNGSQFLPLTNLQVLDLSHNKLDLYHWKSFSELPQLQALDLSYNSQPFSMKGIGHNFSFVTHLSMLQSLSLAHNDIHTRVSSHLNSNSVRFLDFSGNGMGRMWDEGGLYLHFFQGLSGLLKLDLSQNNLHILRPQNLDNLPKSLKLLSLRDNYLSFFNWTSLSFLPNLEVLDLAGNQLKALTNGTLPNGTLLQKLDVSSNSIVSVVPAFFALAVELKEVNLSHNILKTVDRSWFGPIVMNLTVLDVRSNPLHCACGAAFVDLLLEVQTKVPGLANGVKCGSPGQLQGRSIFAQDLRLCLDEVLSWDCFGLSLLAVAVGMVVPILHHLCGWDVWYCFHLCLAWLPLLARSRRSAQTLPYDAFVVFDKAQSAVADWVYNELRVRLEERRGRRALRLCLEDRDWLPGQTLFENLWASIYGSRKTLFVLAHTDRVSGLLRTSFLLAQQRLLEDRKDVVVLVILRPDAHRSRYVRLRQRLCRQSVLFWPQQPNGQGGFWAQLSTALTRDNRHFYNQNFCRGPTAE
How it was run: (§1)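 HEK293 cells stably expressing mouse TLR9 were transiently transfected with a SEAP reporter for 6 h, then stimulated with ODN at 0.1, 0.3 or 1 μg/mL for 18 h. Reporter expression is given as fold change in NF-κB activity over medium. Representative of two independent experiments.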

[2] = molecular target: T1, Toll-like receptor 9 (Mus musculus); test: Activation of mouse TLR9 expressed in HEK293 cells assessed as NF-kappaB level at 0.3 ug/mL after 18 hrs by reporter gene assay; format: cell-based; how it was run: as §1
[3] = molecular target: T1, Toll-like receptor 9 (Mus musculus); test: Activation of mouse TLR9 expressed in HEK293 cells assessed as NF-kappaB level at 1 ug/mL after 18 hrs by reporter gene assay; format: cell-based; how it was run: as §1
J774 = test: Activation of NF-kappaB in mouse J774 cells at 0.5 ug/ml after 1 hr by EMSA; format: cell-based
How it was run: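 Murine J774 macrophages in DMEM with 10% FBS and antibiotics, plated at 5×10^6 cells/well. ODNs were given alone or together for 1 h. For inhibition, the agonist ODN at 0.5 μg/mL was co-incubated with the modified ODN at 2.5 μg/mL. Nuclear extracts were resolved by EMSA on native polyacrylamide gels and read by autoradiography.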

Splenocyte [4] = test: Immunostimulatory activity in C57BL/6 mouse splenocytes assessed as induction of IL12 secretion after 24 hrs by sandwich ELISA; format: functional, cell-based
How it was run: (§2)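 C57BL/6 splenocytes (mice 5–8 weeks) at 5 × 10^6 cells/mL in RPMI complete medium. ODNs dissolved in PBS were added and the cells incubated at 37 °C for 24 h. Supernatant IL-12 or IL-6 was measured by sandwich ELISA. Runs were done two or three times, in duplicate per concentration.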

Splenocyte [5] = test: Immunostimulatory activity in C57BL/6 mouse splenocytes assessed as induction of IL6 secretion after 24 hrs by sandwich ELISA; format: functional, cell-based; how it was run: as §2
Mus musculus [6] = test: Immunostimulatory activity in C57BL/6 mouse assessed as induction of MIP-1alpha level in serum at 2 mg/kg, sc after 2 hrs by Luminex multiplex assay; format: functional, organism-based; design: dose 2 mg/kg
How it was run: (§3)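 Female C57BL/6 mice, 5–6 weeks old, n = 3, received a single 2 mg/kg subcutaneous ODN injection in the right flank. Blood was taken by retro-orbital bleeding 2 h later. Naive mice served as baseline. Representative of three experiments.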

Mus musculus [7] = test: Immunostimulatory activity in C57BL/6 mouse assessed as induction of TNFalpha level in serum at 2 mg/kg, sc after 2 hrs by Luminex multiplex assay; format: functional, organism-based; design: dose 2 mg/kg; how it was run: as §3
Mus musculus [8] = test: Immunostimulatory activity in C57BL/6 mouse assessed as induction of IL10 level in serum at 2 mg/kg, sc after 2 hrs by Luminex multiplex assay; format: functional, organism-based; design: dose 2 mg/kg; how it was run: as §3
Mus musculus [9] = test: Immunostimulatory activity in C57BL/6 mouse assessed as induction of MCP1 level in serum at 2 mg/kg, sc after 2 hrs by Luminex multiplex assay; format: functional, organism-based; design: dose 2 mg/kg; how it was run: as §3
Mus musculus [10] = test: Immunostimulatory activity in C57BL/6 mouse assessed as induction of KC level in serum at 2 mg/kg, sc after 2 hrs by Luminex multiplex assay; format: functional, organism-based; design: dose 2 mg/kg; how it was run: as §3
Mus musculus [11] = test: Immunostimulatory activity in C57BL/6 mouse assessed as induction of IL12 level in serum at 2 mg/kg, sc after 2 hrs by sandwich ELISA; format: functional, organism-based; design: dose 2 mg/kg; how it was run: as §3

Measured: Activity

Cc1cn([C@H]2C[C@H](OP(=O)(S)OC[C@H]3O[C@@H](n4ccc(N)nc4=O)C[C@@H]3OP(=O)(S)OC[C@H]3O[C@@H](n4cc(C)c(=O)[nH]c4=O)C[C@@H]3OP(=O)(S)OC[C@H]3O[C@@H](n4cnc5c(=O)[nH]c(N)nc54)C[C@@H]3OP(=O)(S)OC[C@H]3O[C@@H](n4cc(C)c(=O)[nH]c4=O)C[C@@H]3O)[C@@H](COP(=O)(S)O[C@H]3C[C@H](n4ccc(N)nc4=O)O[C@@H]3COP(=O)(S)O[C@H]3C[C@H](n4cc(C)c(=O)[nH]c4=O)O[C@@H]3COP(=O)(S)O[C@H]3C[C@H](n4cc(C)c(=O)[nH]c4=O)O[C@@H]3COP(=O)(S)O[C@H]3C[C@H](n4cnc5c(=O)[nH]c(N)nc54)O[C@@H]3COP(=O)(S)O[C@H]3C[C@H](n4ccc(N)nc4=O)O[C@@H]3COP(=O)(S)O[C@H]3C[C@H](n4cnc5c(N)ncnc54)O[C@@H]3COP(=O)(S)O[C@H]3C[C@H](n4cnc5c(=O)[nH]c(N)nc54)O[C@@H]3COP(=O)(S)O[C@H]3C[C@H](n4cc(C)c(=O)[nH]c4=O)O[C@@H]3COP(=O)(S)O[C@H]3C[C@H](n4ccc(N)nc4=O)O[C@@H]3COP(=O)(S)O[C@H]3C[C@H](n4cc(C)c(=O)[nH]c4=O)O[C@@H]3COP(=O)(S)O[C@H]3C[C@H](n4cnc5c(N)ncnc54)O[C@@H]3COP(=O)(S)O[C@H]3C[C@H](n4cc(C)c(=O)[nH]c4=O)O[C@@H]3COP(=O)(S)O[C@H]3C[C@H](n4ccc(N)nc4=O)O[C@@H]3CO)O2)c(=O)[nH]c1=O (some centres not stated)
active: [1] | [2] | [3] | J774 | Splenocyte [4] Dose-dependent effect | Splenocyte [5] Dose-dependent effect | Mus musculus [6] | Mus musculus [7] | Mus musculus [8] | Mus musculus [9] | Mus musculus [10] | Mus musculus [11]
